For one series, the system named is PDGFRB. Conditions: cited from earlier work.
For a further series, the system named is TIE2. Conditions: cited from earlier work.
Series [1] relates to advanced gastrointestinal stromal tumor (GIST). The series is described as follows: Phase I study efficacy, investigator assessed, RECIST version 1.1. It is filed as in vivo, human. Particulars: 150 mg once daily. A digest of the protocol: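 Patients with advanced GIST after ≥1 prior systemic therapy received oral test compound 150 mg once daily in 28-day cycles, in dose-escalation or expansion. Imaging at screening, after cycles 2, 4 and 6, then every three cycles and at final visit. Responses were investigator-assessed per RECIST 1.1 and confirmed about 28 days later. Intent-to-treat population, grouped by line of therapy.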

Series [2] can be described thus: Plasma pharmacokinetics in patients. It is filed as in vivo, human.
The next series relates to VEGFR2. Conditions: cited from earlier work.
Series [3] in a line: Phase I study safety: TEAEs, DLTs, MTD. Conditions: for MTD: maximum dose evaluated 200 mg twice a day. In kind it is in vivo, human. A digest of the protocol:
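Oral test compound was given at 20-200 mg twice a day or 100-250 mg once daily in 28-day cycles, using pharmacologically guided 3 + 3 escalation. A level was safe with zero DLTs in three or one in six patients. AEs were recorded from consent to 30 days after last dose and investigator-graded by CTCAE v4.03. Safety population: all patients dosed.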

Another series deals with advanced GIST. Conditions: cited from earlier work.
A further series has as its system BRAF. Conditions: cited from earlier work.
Series [4] has as its system GIST. Particulars: cited from earlier work.
In series [5] the test system is GIST. Conditions: cited from earlier work. This is another data set of the same source.
The subject of a further series is metastatic GIST. Conditions: first-line; cited from earlier work.
Where [6] appears, read: 150 mg once daily, cycle 1 day 15.

Several values for one entry are separate records, joined by “and”; a condition that tells them apart may be missing. Equal entries are not always repeated. Entries after “also recorded” stand apart in the source; their conditions may differ. Where two headings read alike, the source gives them in different places.

For the compound `CCn1c(=O)c(-c2cc(NC(=O)Nc3ccccc3)c(F)cc2Br)cc2cnc(NC)cc21` [Ripretinib, 1-[4-bromo-5-[1-ethyl-7-(methylamino)-2-oxo-1,2-dihydro-1,6-naphthyridin-3-yl]-2-fluorophenyl]-3-phenylurea], in the series on PDGFRB, the inhibition in vitro result was “inhibits”. In addition, the inhibition in vitro result in the series on TIE2 is given as “inhibits”. Besides, in [1] (fourth line or greater), the “Duration of response, median (95% CI)” value is reported as 17.5 months; the “ORR (95% CI)” value turned out to be 7.2%; the “PFS, median (95% CI)” value came out at 5.5 months; the “probability of PFS at 12 months” value is on record as 21.2%. In addition, in series [1] (second line), the “Duration of response, median (95% CI)” value was 18.4 months; the “ORR (95% CI)” value came to 19.4%; the “PFS, median (95% CI)” value stood at 10.7 months; the “probability of PFS at 12 months” value turned out to be 33.5%. Further, in series [1] (third line), the “ORR (95% CI)” value was found to be 14.3%; the “PFS, median (95% CI)” value worked out at 8.3 months; the “probability of PFS at 12 months” value stood at 29.2%. In series [1] (total), the “Duration of response, median (95% CI)” value stood at 18.4 months and the “ORR (95% CI)” value amounted to 11.3%. Besides, the “Cmax higher compared with cycle 1 day 1” value in [2] (setting [6]) worked out at 61%. The “accumulation on the basis of AUC0-12h” value in [2] (150 mg once daily, cycle 1 day 15 vs day 1) is listed as 66%. Moreover, the Tmax (commonly the time at which the peak concentration occurs) in [2] (human, plasma, oral, time to Tmax, single doses, fasting, cycle 1 day 1) is 2 to 10 h. Besides, in series [2] (single doses with PK data for at least 10 patients), the “CV% for Cmax and AUC0-24h” value is recorded as 35%-60%. Further, the inhibition in vitro entry in the series with VEGFR2 is listed as “inhibits”. The DLT result in series [3] (100 mg twice a day (n = 12)) is on record as “asymptomatic grade 3 lipase elevation”. In addition, the DLT entry in series [3] (150 mg once daily (n = 12)) is “asymptomatic grade 4 creatine phosphokinase increase”. For the same compound, the DLT entry in series [3] (200 mg twice a day (n = 7)) is listed as “asymptomatic grade 3 lipase elevation”. In [3] (GIST, 150 mg once daily), the “Alopecia, Total Grades 1–4” value was 88 [62.0%] No. (%) and 88 (62.0%) No. (%); the “Constipation, Total Grades 1–4” value was 56 [39.4%] No. (%); the “Decreased appetite, Total Grades 1–4” value is 48 [33.8%] No. (%); the “Diarrhea, Total Grades 1–4” value was 47 [33.1%] No. (%). Further, in [3] (GIST, 150 mg once daily), the “Fatigue, Total Grades 1–4” value is 78 [54.9%] No. (%); the “Lipase increased, Grade 3/4” value was 25 (17.6%) No. (%); the “Myalgia, Total Grades 1–4” value was 69 [48.6%] No. (%); the “Nausea, Total Grades 1–4” value is 65 [45.8%] No. (%). In series [3] (GIST, 150 mg once daily), the “PPES, Total Grades 1–4” value is 62 [43.7%] No. (%); the “TEAEs leading to a dose reduction” value is 26 (18.3%) patients (%); the “TEAEs leading to treatment interruption” value is given as 77 (54.2%) patients (%); the “Treatment-emergent SAE: abdominal pain” value was 14 [9.9%] n [%]. Also, in [3] (GIST, 150 mg once daily), the “Treatment-emergent SAE: cancer surgery” value was 7 [4.9%] n [%], the “Treatment-emergent SAE: death” value was 11 [7.7%] n [%], the “Treatment-emergent SAE: sepsis” value is 6 [4.2%] n [%] and the “patients who discontinued study treatment because of PPES” value is “no patients”. For the same compound, in series [3] (GIST, 150 mg once daily, total), the “Any TEAE” value is listed as 142 (100%) No. (%). Also, in series [3] (all patients), the “Any TEAE, grade 3 and 4” value was 173 (67.1%) No. (%); the “Any TEAE, grade All” value is reported as 257 (99.6%) No. (%); the “TEAEs leading to a dose reduction” value is given as 38 (14.7%) patients (%); the “TEAEs leading to treatment interruption” value is recorded as 127 (49.2%) patients (%). In addition, in series [3] (all patients), the “Treatment-emergent SAE: abdominal pain” value is 17 [6.6%] n [%], the “Treatment-emergent SAE: cancer surgery” value was 10 [3.9%] n [%], the “Treatment-emergent SAE: death” value was 16 [6.2%] n [%] and the “Treatment-emergent SAE: dyspnea” value is 8 [3.1%] n [%]. In series [3] (all patients), the “discontinued study treatment secondary to a drug-related TEAE” value is listed as 16 (6.2%) patients (%) and the “treatment-emergent serious adverse event (SAE)” value was 137 (53.1%) patients (%). In series [3] (dose-escalation phase), the DLTs reported entry is given as “Three” and the “patients at each dose level who experienced a DLT” value is less than 33%. In series [3] (in vivo), the RP2D was determined as 150 mg once daily. For the same compound, the MTD result in [3] is “no maximum tolerated dose was reached”. Also, in [3] (listed as ripretinib), the MTD result is “not reached; also recorded: No MTD was reached”. Also, the mPFS in the series on advanced GIST is recorded as 6.3 month. Also, the inhibition in vitro entry in the series with BRAF is recorded as “inhibits”.
Take `CCn1c(=O)c(-c2cc(NC(=O)Nc3ccccc3)c(F)cc2Br)cc2cnc(N)cc21` [DP-5439]: the accumulation in [2] (setting [6]) was 4.6- to 5.3 fold. Also, the “exposure (AUC) relative to parent ripretinib” value in series [2] (15 days of dosing at 150 mg once daily) is “approximately 129%”; in series [2] (single 150-mg doses), “approximately 49%”.
Consider `CCN(CC)CCNC(=O)c1c(C)[nH]c(/C=C2\C(=O)Nc3ccc(F)cc32)c1C` [sunitinib], for which, in the series with GIST [4], the “syndromes such as PPES, grade 3” value is reported as 4%. Also, the mPFS entry with GIST [4] (second-line) is on record as “approximately 5.6 months”.
Consider `CNC(=O)c1cc(Oc2ccc(NC(=O)Nc3ccc(Cl)c(C(F)(F)F)c3)c(F)c2)ccn1` [regorafenib], for which the “syndromes such as PPES, grade 3” value in the series on GIST [5] is 19.7%. The mPFS in the series on GIST [5] (third-line) is given as approximately 4.8 months.
On to `Cc1ccc(NC(=O)c2ccc(CN3CCN(C)CC3)cc2)cc1Nc1nccc(-c2cccnc2)n1` [imatinib], for which the mPFS with metastatic GIST is 1.7-2 years.

The values above are taken from publication PMC7526717 (Journal of Clinical Oncology, 2020).
